hiPSC survival: increases survival of single human iPS cells; hiPSC single-cell survival, ATPlite luminescence; 100% = ROCK inhibitor wells, 0% = DMSO; survival enhancement, % at 20 µM; actives 0.044% (n = 360,000); AID 602274; in the data active = survival enhancement above about 18%;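 also: cells exposed to compounds for 16 hours before the ATP read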
MC4R antagonist: human MC4R antagonism in cAMP assay; MC4R-expressing cells, MTII-stimulated cAMP, LANCE TR-FRET; P32245; actives 0.48% (n = 360,000); inhibition, % at 6.5 µM;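 active = inhibition above its plate's cutoff, the mean of tested wells on that plate plus 3 SD, cut at about 29% in these data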;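 also: 0% = Melanotan II alone and 100% = Melanotan II plus saturating MCL0020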
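Material: human MC4R-expressing U2OS cells. Probe or stimulus: Melanotan II challenge. Dosing: 6.5 µM single dose. Times: 30-min compound, 1-h challenge, 1-h detection, room temperature. Technique: TR-FRET with Eu-cAMP and labeled anti-cAMP, 671 nm. Replication: singlicate.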
Exocytosis inh: lytic granule exocytosis inhibition; TALL-104 LAMP-1 surface exposure, flow cytometry; cells stimulated with thapsigargin and PMA; inhibition, % at 10 µM; actives 0.66% (n = 360,000); AID 651702;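 active = inhibition above about 55%, limit read from the data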
MC4R ag barr: activates human MC4R beta-arrestin recruitment | P32245 | U2OS MC4R beta-arrestin complementation, luminescence; percent of melanotan II response, DMSO zero | activation, % at 8.9 µM | actives 0.98% (n = 360,000);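 active = activation above a per-plate cutoff, the mean activation of sample wells on that plate plus 3 SD, cut at about 8% in these data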
Tb MetRS inh: blocks T. brucei methionyl-tRNA synthetase activity. purified T. brucei MetRS, ATP depletion, Kinase-Glo luminescence. inhibition, % at 11.9 µM. actives 0.4% (n = 360,000). AID 624268;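 active = inhibition above a per-plate cutoff of the control wells' mean inhibition plus 3 SD, cut at about 5.5% in these data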;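 also: 0% = DMSO wells median and 100% = median of wells with control inhibitor compound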
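Dosing: 11.9 µM compound single dose, 0.9% DMSO; Assay system: purified T. brucei MetRS enzyme; Measured by: Kinase-Glo luciferase luminescence reporting remaining unconsumed ATP; Schedule: 15 min plus 2 h at 25 °C.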
ABCB6 inh MLPCN: blocks the human ABCB6 transporter. Q9NP58. K562-ABCB6 porphyrin accumulation, flow cytometry, 1 h; hits give low values. fluorescence ratio to DMSO, % at 10 µM. actives 0.19% (n = 360,000);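 active = fluorescence ratio to DMSO below 75%, the collection mean minus 3 SD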;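 also: signal is porphyrin accumulated inside mitochondria; 100% equals median channel fluorescence of DMSO control wells; lower ratio means ABCB6 inhibition with less porphyrin fluorescence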
Target sequence (Q9NP58 whole entry, looked up): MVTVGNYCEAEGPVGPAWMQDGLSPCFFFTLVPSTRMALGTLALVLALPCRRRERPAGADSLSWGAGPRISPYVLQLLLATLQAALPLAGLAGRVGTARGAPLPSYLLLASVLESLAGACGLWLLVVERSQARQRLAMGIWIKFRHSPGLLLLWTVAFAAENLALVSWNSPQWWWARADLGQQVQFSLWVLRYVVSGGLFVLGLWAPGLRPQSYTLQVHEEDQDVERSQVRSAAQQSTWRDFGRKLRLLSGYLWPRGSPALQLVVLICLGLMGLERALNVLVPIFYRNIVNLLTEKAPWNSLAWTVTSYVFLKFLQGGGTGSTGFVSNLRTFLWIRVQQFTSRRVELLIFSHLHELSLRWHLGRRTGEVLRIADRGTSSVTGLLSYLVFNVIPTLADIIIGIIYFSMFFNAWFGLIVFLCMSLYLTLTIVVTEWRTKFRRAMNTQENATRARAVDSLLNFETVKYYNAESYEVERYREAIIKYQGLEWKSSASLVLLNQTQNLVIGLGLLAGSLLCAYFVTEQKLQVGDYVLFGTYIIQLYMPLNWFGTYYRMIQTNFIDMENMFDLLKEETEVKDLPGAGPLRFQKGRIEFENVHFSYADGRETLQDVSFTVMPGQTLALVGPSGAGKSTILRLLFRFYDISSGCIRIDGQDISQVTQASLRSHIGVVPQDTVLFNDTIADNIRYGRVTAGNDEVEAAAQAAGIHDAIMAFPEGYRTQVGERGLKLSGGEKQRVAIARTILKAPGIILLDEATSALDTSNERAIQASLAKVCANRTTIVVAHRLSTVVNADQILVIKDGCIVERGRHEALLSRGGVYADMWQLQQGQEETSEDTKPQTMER
Active calls of the source: *; x = no result given. Only some compounds are listed: those with a hit (about 2.6% of all), similar ones and a draw of the others.

SMILES | hiPSC survival | MC4R antagonist | Exocytosis inh | MC4R ag barr | Tb MetRS inh | ABCB6 inh MLPCN
COC(=O)C1C(=O)C(C(=O)/C=C/c2ccccc2)C(=O)CC1(C)C (stereo unspecified) | 0.2 | -7.1 | -0.8 | 2.3 | -2.3 | 95.0
CC(=O)NC(C)(c1ccccc1)c1nc(-c2ccc(S(C)(=O)=O)cc2)cs1 (stereo unspecified) | 8.4 | 8.1 | -4.3 | 0.4 | 0.1 | 101.0
Cc1cc(NS(=O)(=O)c2ccc(NC(=O)C(c3ccccc3)c3ccccc3)cc2)no1 | -1.6 | -1.1 | -1.3 | -0.1 | -0.5 | 100.0
O=S1(=O)Cc2cc3ccccc3cc2C1 | -1.9 | -3.6 | -1.4 | -1.8 | 0.7 | 98.0
CCNC(=O)NC(=O)COC(=O)CCCSc1nc2ccccc2[nH]1 | 7.5 | 2.0 | -2.0 | 3.4 | -1.3 | 87.0
CCCCCCCCCCCC1=C(O)C(=O)C=C(O)C1=O | -0.8 | 18.1 | -1.7 | 16.2* | 0.9 | 102.0
CC(=O)Nc1cc(-c2cccc(C(=O)NCCO)c2)cn2c(-c3ccc(F)cc3)cnc12 | 4.0 | 23.1 | -1.1 | 2.6 | 0.0 | 96.0
CCN(CC)C(=S)Oc1ccc(Cl)cc1Cl | 4.4 | 1.6 | 6.4 | 1.1 | 0.5 | 97.0
O=C(NCc1nc2ccccc2[nH]1)C1=C[C@@H](c2ccccc2)C[C@@H](OCCCCO)O1 | 3.5 | 10.7 | 6.7 | 0.1 | 69.6* | 95.0
N#Cc1c(NC(=O)c2ccccc2Cl)n(Cc2ccccc2)c2nc3ccccc3nc12 | 0.5 | 11.7 | 104.4* | 0.5 | 6.8* | 108.0
O=c1ccsn1Cc1ccccc1 | -2.6 | -18.7 | 94.6* | 2.7 | -0.7 | 107.0
Cc1ccc(/C(C#N)=C\c2ccc(N3CCOCC3)o2)cc1 | -2.4 | 20.5 | 77.8* | 4.2 | 0.8 | 133.0
O=C(CSc1ncn[nH]1)Nc1ccc(S(=O)(=O)N2CCCC2)cc1 | 0.2 | 10.5 | -0.4 | 0.4 | -0.4 | 97.0
O=C(N/N=C/c1cn(-c2ccccc2)nc1-c1cc2ccccc2o1)c1cccnc1 | -4.6 | 13.8 | 74.8* | -0.6 | 0.1 | 88.0
CC(C)COc1cccc(C(=O)NC2(C)CCS(=O)(=O)C2)c1 (stereo unspecified) | -0.2 | 8.2 | -0.1 | 0.6 | -0.3 | 101.0
CCN(CC)c1ccc(-c2nn3c(-c4ccccc4OC)nnc3s2)cc1 | -1.3 | -22.1 | 80.4* | 0.6 | -1.0 | 99.0
CC(C)(C)c1ccc(CN2N=Nc3ccccc3S2(=O)=O)cc1 | -4.9 | -1.4 | 96.8* | 1.5 | -1.3 | 107.0
COc1ccc(CCC(C)NCCc2ccc(Cl)cc2Cl)cc1 (stereo unspecified) | 0.5 | -4.5 | 48.1 | 9.2* | 0.5 | 102.0
Cc1cccc(NC(=O)CCSc2ccccc2)c1C | -1.2 | 8.1 | 10.1 | 8.7* | -1.0 | 105.0
COc1ccccc1NC(=O)c1oc2ccccc2c1C | -1.9 | -4.6 | 2.0 | 0.3 | -0.2 | 100.0
O=C(CNc1cc(S(=O)(=O)N2CCOCC2)ccc1NCC1CCCO1)Nc1ccc(F)c(F)c1 (stereo unspecified) | -0.2 | 12.2 | -1.3 | 4.0 | 8.5* | 106.0
COc1ccc(C2c3ccc4ccccc4c3Oc3ncn(CCCO)c(=N)c32)cc1 (stereo unspecified) | -0.7 | 13.3 | 65.4* | 0.6 | 2.9 | 100.0
C#CCN(C[C@@H]1[C@@H](OC(=O)Nc2c(C)noc2C)[C@@H](OC(=O)Nc2c(C)noc2C)Cn2c(=O)n(CCCCCC)c(=O)n21)S(=O)(=O)c1ccc(C)cc1 | -2.4 | 3.9 | 8.0 | 1.7 | -0.7 | 98.0
CCOC(=O)C(=CNc1cc(C)nn1-c1ccc(C)cc1)C(=O)OCC | 2.8 | -5.6 | -0.5 | 2.6 | -0.8 | 111.0
CCc1ccc(Nc2nc(N)nc(CSc3nnnn3-c3ccccc3)n2)cc1 | 0.2 | -10.8 | -1.2 | 8.5* | -0.3 | 99.0
SMILES | hiPSC survival | MC4R antagonist | Exocytosis inh | MC4R ag barr | Tb MetRS inh | ABCB6 inh MLPCN
Cc1ccc(-c2ccc(=O)n(CC(=O)N3CCN(c4cc(Cl)ccc4C)CC3)n2)cc1 | 0.1 | 10.8 | 1.3 | 8.5* | -0.3 | 97.0
COc1ccc(NC(=S)N2CCCC2)cc1OC | -0.1 | 2.9 | 4.1 | -2.8 | -0.8 | 90.0
COCCCN(Cc1ccco1)C(=O)CSc1nc2ncccc2[nH]1 | 1.4 | -5.8 | -1.0 | -0.8 | 1.1 | 104.0
N=C1S/C(=C\c2cn[nH]c2-c2ccc(F)cc2)C(=O)N1c1ccccc1F | -1.6 | 1.7 | -3.3 | 0.8 | -0.7 | 78.0
c1cncc(CNc2nc(-c3cccnc3)nc3ccccc23)c1 | -0.6 | -2.6 | 1.4 | -0.5 | 0.1 | 94.0
CCCN(Cc1ccccc1)C(=S)Nc1ccc(SC(F)F)cc1 | -0.4 | 3.7 | 90.1* | -0.8 | 0.9 | 98.0
CCCCCCN(C(=O)CCl)c1ccccc1 | -0.6 | 8.0 | 0.8 | 18.3* | 0.6 | 102.0
CN(C(=O)CSc1ncnc2sc(-c3ccccc3)cc12)C1CCS(=O)(=O)C1 (stereo unspecified) | -2.7 | 4.3 | -6.7 | 0.1 | -0.4 | 98.0
C=CCN1C=C/C(=C\C=C(C#N)C#N)c2ccccc21 | 0.7 | 12.3 | -2.1 | -3.6 | 5.6 | 103.0
N#Cc1c(NC(=O)c2ccccc2)sc2c1CCCCC2 | -2.1 | -0.9 | -0.7 | 8.3* | -1.4 | 102.0
NC(=O)c1ccc(NC(=O)COc2cccc3c2CCNC3=O)cc1 | -0.4 | 1.3 | 0.5 | -3.0 | -0.5 | 101.0
Cc1ccc(NC(=O)Nc2ccc3c(c2)N(C)C(=O)CS3)nc1 | 0.1 | 10.4 | -1.0 | 9.4* | -1.4 | 100.0
COC(=O)c1[nH]c2ccccc2c1NC(=O)/C=C/c1ccc2c(c1)OCO2 | 0.7 | -3.7 | 9.4 | 8.4* | -0.6 | 97.0
COc1ccc2c(n1)Sc1nc3ccccc3nc1N2 | 0.5 | 9.3 | 61.6* | 7.8 | -0.3 | 264.0
N#Cc1cccc(NC(=O)CCNC(=O)c2ccccc2Cl)c1 | 0.4 | 6.7 | 4.5 | -1.2 | 0.6 | 97.0
Cc1cc(N2CCCC(C(=O)Nc3cccc(Cl)c3)C2)n2ncnc2n1 (stereo unspecified) | -0.4 | 2.7 | -1.1 | -1.6 | 0.4 | 101.0
CN(C(=O)C(C)(C)C)[C@H]1C[C@H]2c3[nH]c4ccccc4c3CCN2C(=O)[C@H]1CO | 1.8 | 14.6 | -3.2 | -0.3 | 1.1 | 107.0
CN(C)CCCN(C(=O)/C=C/c1cccs1)c1nc2c(F)cccc2s1 | -0.5 | -0.5 | 56.8* | 1.5 | 0.3 | 104.0
C=CC(=O)N1C/C(=C/c2ccccc2)C(=O)/C(=C\c2ccccc2)C1 | 8.8 | 22.5 | 70.7* | -1.5 | 0.1 | 98.0
O=C(CNC(=O)c1ccc(Br)cc1)N/N=C/c1cccnc1 | 2.4 | 0.1 | -4.9 | -2.9 | 4.3 | 103.0
COc1ccccc1/C=C/C=C(\C#N)C(=O)NC(C)c1ccccc1 (stereo unspecified) | 0.6 | 8.2 | 76.9* | 2.1 | -0.4 | 103.0

Screens (PubChem BioAssay)
